Series [1] can be described thus: Critical micelle concentration determined from the plots of the fluorescence intensity as a function of compound concentration. It counts as ADME. The method, boiled down: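 Fluorescence of 8-anilino-1-naphthalenesulfonic acid (5 μM) followed as a function of compound concentration. Buffer: 20 mM HEPES pH 7.5 with 2 mM Ca²⁺, no DTNB. cmc read from the intensity-versus-concentration plot.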

A short description of series [2]: Ratio of catalysis rate (kcat) and Michaelis-Menten constant (Km) of the compound. The method, boiled down:
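Recombinant human synovial PLA₂ (baculovirus-expressed, HPLC-purified) at 14 nM in 20 mM HEPES pH 7.5, 2 mM Ca²⁺, 0.8 mM DTNB. Thioester hydrolysis read at 405 nm as thionitrobenzoate (ε 13 600). Initial rates measured at substrate concentrations up to 100 μM. Apparent kcat/KM taken as the slope of rate versus [S] divided by enzyme concentration.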

Series [3] in a line: Hydrolysis rate of the compound. A digest of the protocol:
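pH-stat at pH 9, titrated with 1 mM NaOH. Substrate 100 μM in deionized water with 2 mM Ca²⁺, under a nitrogen stream. Started with recombinant human synovial PLA₂ (1.69 nmol, 2.41 μg), purified from baculovirus by reversed-phase HPLC; preliminary set used E. coli-expressed enzyme. Rate recorded for 1 h from base consumption.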

Series [4] can be described thus: Hydrolysis turn over determined from the plots of the fluorescence assay quantified by HPLC. The method, boiled down:
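Recombinant human synovial PLA2 expressed in E. coli. Turnover of an amine-headgroup (phosphatidylethanolamine) substrate was measured by derivatizing the amine with excess fluorescamine and quantifying the fluorescent derivatives by reversed-phase HPLC. The rate is expressed as nmol·min⁻¹·mg⁻¹ enzyme.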

The structures appear in SMILES notation.

`CCCCCCCC(=O)SC[C@H](COP(=O)([O-])OC)SC(=O)CCCCCCC.[Li+]` gave a CMC in series [1] of 0.03 mM. Further, the Ratio in series [2] is 408000 l s-1 M-1.

Consider `CCCCCC(=O)SC[C@H](COP(=O)([O-])OC)SC(=O)CCCCC.[Li+]`, for which the CMC entry in series [1] is recorded as “>= 3 mM”. The Ratio in series [2] was 1800 l s-1 M-1.

On to `CCCCCCCCOC[C@H](COP(=O)(O)OC)SC(=O)CCC`, for which the Ratio in series [2] was 3700 l s-1 M-1.

In the case of `CCCCCCCCCC(=O)S[C@H](COC/C=C/c1ccccc1)COP(=O)([O-])OC.[Li+]`, the CMC in series [1] is 0.04 mM. In addition, in series [2], the Ratio was 19000 l s-1 M-1.

Turning to `CCCCCC(=O)OC[C@H](COP(=O)(O)O[C@@H](C)[C@@H](N)C(=O)O)OC(=O)CCCCC`, in series [3], the Hydrolysis (nmol min-1 mg-1) is less than 5.

With `CCCCCCC(=O)SC[C@H](COP(=O)([O-])OC)SC(=O)CCCCCC.[Li+]`, the CMC in series [1] was 0.3 mM. In series [2], the Ratio is 37700 l s-1 M-1.

As for `CC/C=C/C(=O)S[C@H](COCCCCCC)COP(=O)(O)OC`, the Ratio in series [2] was < 100 l s-1 M-1.

On to `CCCCCCCCOC[C@H](COP(=O)([O-])OC)SC(=O)CCCCCCC.[Li+]`, for which the CMC in series [1] is 0.13 mM. In addition, in series [2], the Ratio was 12000 l s-1 M-1.

For the compound `CCCCCCCCCC(=O)S[C@H](COCCC(C)(C)C)COP(=O)([O-])OC.[Li+]`, the CMC in series [1] turned out to be 0.4 mM. Moreover, the Ratio in series [2] is 627 l s-1 M-1.

Compound `CCCCCC(=O)OC[C@H](COP(=O)(O)OC[C@H]1CCCN1)OC(=O)CCCCC` gave a Hydrolysis (nmol min-1 mg-1) in series [3] of 13. In series [1], this compound came in with a CMC of 0.5 mM.

In turn, `CCCOC[C@H](COP(=O)([O-])OC)SC(=O)CCC.[Li+]` gave a CMC in series [1] of 3 mM. The Ratio in series [2] was < 10 l s-1 M-1.

The compound `CCCCCC(=O)OC[C@H](COP(=O)(O)OCCO)OC(=O)CCCCC` had a Hydrolysis (nmol min-1 mg-1) in series [3] of less than 5.

For `CCC(=O)SC[C@H](COP(=O)([O-])OC)SC(=O)CC.[Li+]`, the CMC entry in series [1] is given as “>= 3 mM”. Also, the Ratio in series [2] was < 10 l s-1 M-1.

`CCCCCCCCCC(=O)S[C@H](COCc1ccc(-c2ccccc2)cc1)COP(=O)([O-])OC.[Li+]` displayed a CMC in series [1] of 0.1 mM. Moreover, the Ratio in series [2] was 2500 l s-1 M-1.

Compound `CCCCCC(=O)OC[C@H](COP(=O)(O)OCCN)OC(=O)CCCCC` returned a Hydrolysis (nmol min-1 mg-1) in series [3] of 5.3. Besides, in series [4], the CMC is 2.3 mM.

In turn, `CCCCCCCCCC(=O)S[C@H](COCc1ccc(Oc2ccccc2)cc1)COP(=O)([O-])OC.[Li+]` had a CMC in series [1] of 0.04 mM. Moreover, in series [2], the Ratio was 4600 l s-1 M-1.

Turning to `CCCCCCOC[C@H](COP(=O)(O)OC)SC(=O)c1ccccc1`, in series [2], the Ratio is < 100 l s-1 M-1.

Regarding `CC/C=C\CCOC[C@H](COP(=O)([O-])OC)SC(=O)CCCCCCCCC.[Li+]`, in series [1], the CMC was found to be 0.2 mM. In addition, in series [2], the Ratio was 5900 l s-1 M-1.

Turning to `CCCCCOC[C@H](COP(=O)(O)OC)SC(=O)CCC`, the Ratio in series [2] was < 100 l s-1 M-1.

In series [3], `CCCCCC(=O)OC[C@H](COP(=O)(O)OC[C@@H]1CCCN1)OC(=O)CCCCC` gave a Hydrolysis (nmol min-1 mg-1) of 12. In series [1], this compound came in with a CMC of 0.8 mM.

The compound `CCCCCC(=O)OC[C@H](COP(=O)(O)OC)OC(=O)CCCCC` yielded a Hydrolysis (nmol min-1 mg-1) in series [3] of less than 5.

In the case of `CCCCCCCCCC(=O)S[C@H](COCc1ccccc1)COP(=O)([O-])OC.[Li+]`, in series [1], the CMC is given as 0.2 mM. Also, in series [2], the Ratio is 5000 l s-1 M-1.

In series [1], `CCCC(=O)SC[C@H](COP(=O)([O-])OC)SC(=O)CCC.[Li+]` returned a CMC of 2.3 mM. The Ratio in series [2] is 200 l s-1 M-1.

As for `CCCCCC(=O)OC[C@H](COP(=O)(O)OC[C@@H](N)C(=O)O)OC(=O)CCCCC`, the Hydrolysis (nmol min-1 mg-1) in series [3] was less than 5.

`CCCCCCOC[C@H](COP(=O)(O)OC)SC(=O)CCC(C)C`: the Ratio in series [2] is < 100 l s-1 M-1.

On to `CCCCCCOC[C@H](COP(=O)(O)OC)SC(=O)CCc1ccccc1`, for which the Ratio in series [2] is 160 l s-1 M-1.

In series [1], `CCCCCC(=O)SC[C@H](COP(=O)(OC)OC)SC(=O)CCCCC` yielded a CMC of 0.04 mM. Also, in series [2], the Ratio was < 100 l s-1 M-1.

On to `CCCCCCCC(=O)S[C@H](COCCC)COP(=O)([O-])OC.[Li+]`, for which the CMC in series [1] was determined as 1 mM. For the same compound, the Ratio in series [2] was 1200 l s-1 M-1.

Turning to `CCCCCCCC(=O)S[C@H](COCCCCC)COP(=O)([O-])OC.[Li+]`, the CMC in series [1] is listed as 1.25 mM. Also, the Ratio in series [2] was 7000 l s-1 M-1.

Regarding `CCCCC(=O)SC[C@H](COP(=O)([O-])OC)SC(=O)CCCC.[Li+]`, in series [1], the CMC was greater than 9 mM. Moreover, the Ratio in series [2] was 870 l s-1 M-1.

The compound `CCCCCCCCC(=O)SC[C@H](COP(=O)([O-])OC)SC(=O)CCCCCCCC.[Li+]` came in with a CMC in series [1] of less than 0.03 mM. In addition, the Ratio in series [2] is 541000 l s-1 M-1.
